High-throughput results deposited in PubChem by several laboratories.
hERG protect = compounds protecting human hERG from proarrhythmic drug block; CHO-hERG, FluxOR thallium flux, dofetilide IC70 present; activation (rescue from dofetilide block), less the hit threshold, % at 10 µM; Q12809; 310,000 tested, 0.51% active;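 active = activation above the mean of controls blocked by dofetilide plus 5 SD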;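 note: thallium influx through hERG after potassium depolarization seen as dye fluorescence rise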
KCNQ1 block = blocks the human KCNQ1 potassium channel; P51787; CHO-K1 KCNQ1, FluxOR thallium flux fluorescence; active compounds read high; B-score at 10 µM; 310,000 tested, 1.3% active; AID 2642;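 active = compounds whose thallium flux B-score, printed positive for inhibition, exceeds three library SD while starting fluorescence stays within three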;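 note: channel opened by potassium depolarization with thallium stimulus after 20 min compound exposure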
KCNK9 inh = human KCNK9 channel inhibition; HEK293 KCNK9, FluxOR thallium flux fluorescence; active compounds read low; 310,000 tested, 1.2% active; Q9NPC2; AID 488922; B-score at 10 µM;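 active = ratio B-score over 3 SD below the library mean, with starting fluorescence within 5 SD of its mean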;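 note: negative B-score means less thallium flux so channel inhibition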
KCNQ1 pot = potentiators or activators of human KCNQ1 potassium channel; P51787; CHO-K1 KCNQ1, thallium flux FluxOR fluorescence; active compounds read high; B-score at 10 µM; 310,000 tested, 0.35% active; AID 2648;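 active = fluorescence ratio B-score, a plate-corrected score, at least three library SD, with initial intensity B-score within 5 SD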
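Assay system: CHO-K1 cells stably expressing KCNQ1; Medium: assay buffer with matched DMSO; Also added: K+/Tl+ depolarizing stimulus; Dosing: single dose; Timing: dye 90 min, compound 20 min, room temperature; Measured by: kinetic FluxOR thallium fluorescence, 10-s 1-Hz baseline, 110-s post-stimulus read; Read-out: peak-minus-minimum fluorescence over initial fluorescence, negative-control normalized, B-scored.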
KCNK3 inh = human KCNK3 channel inhibition, primary screen; B-score at 10 µM; 340,000 tested, 0.84% active; AID 602410; CHO-KCNK3 thallium flux, FluxOR fluorescence; active compounds read low; O14649;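 active = B-score under library mean minus 4 SD, starting fluorescence ratio at most library mean plus 5 SD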;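 note: more negative B-score means stronger inhibition of thallium flux through KCNK3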
Target sequence (O14649 whole entry, looked up): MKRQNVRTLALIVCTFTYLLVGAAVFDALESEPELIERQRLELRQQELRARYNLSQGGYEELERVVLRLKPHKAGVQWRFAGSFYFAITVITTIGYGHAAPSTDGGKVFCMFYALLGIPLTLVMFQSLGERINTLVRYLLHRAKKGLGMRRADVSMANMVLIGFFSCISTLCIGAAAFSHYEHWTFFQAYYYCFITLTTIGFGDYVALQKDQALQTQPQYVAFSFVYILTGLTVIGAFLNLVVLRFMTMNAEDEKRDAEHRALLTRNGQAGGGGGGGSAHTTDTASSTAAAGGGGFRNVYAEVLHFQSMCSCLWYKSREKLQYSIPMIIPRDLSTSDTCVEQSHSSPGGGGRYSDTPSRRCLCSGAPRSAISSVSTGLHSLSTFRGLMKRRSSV
PHOSPHO1 block = PHOSPHO1 (human) inhibition. Q8TCT1. recombinant PHOSPHO1, absorbance phosphatase assay. inhibition, % at 13.3 µM. 290,000 tested, 1.1% active. AID 1565; in the data active = inhibition above about 60%
Target sequence (Q8TCT1 whole entry, looked up): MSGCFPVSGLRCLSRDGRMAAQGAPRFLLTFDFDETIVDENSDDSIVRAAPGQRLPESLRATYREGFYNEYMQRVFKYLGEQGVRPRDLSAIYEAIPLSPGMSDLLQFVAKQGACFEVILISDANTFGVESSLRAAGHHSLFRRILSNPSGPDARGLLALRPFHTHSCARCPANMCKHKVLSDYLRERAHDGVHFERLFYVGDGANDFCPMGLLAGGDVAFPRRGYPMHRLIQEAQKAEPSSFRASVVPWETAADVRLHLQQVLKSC
KCNQ1 inh valid = reconfirmed blocker of the human KCNQ1 potassium channel. shares compounds with KCNQ1 block. KCNQ1 cell line, FluxOR thallium flux fluorescence. inhibition, % at 10 µM. 1,600 tested, 93% active;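 active = primary screen active, with duplicate mean exceeding buffer control mean plus 3 SD of buffer wells, cut at about 28% in these data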
CHO KCNQ1 ctr = counter-screen for KCNQ1 inhibitors: effect in parental CHO cells; shares compounds with KCNQ1 block; parental CHO-K1, FluxOR thallium flux fluorescence ratio; active compounds read low; zero means no signal rise above baseline; fluorescence ratio (Tl flux) at 10 µM; 1,600 tested, 21% active; AID 588366;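 active = mean of duplicate thallium-flux fluorescence ratios in parental host cells more than 5 SD below the buffer control mean, cut at about 0.38 in these data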;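 note: ratio is peak minus minimum fluorescence divided by baseline fluorescence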
KCNQ1 APC inh = confirmation of human KCNQ1 potassium channel inhibitors by electrophysiology; KCNQ1-CHO cells, automated patch clamp current; shares compounds with KCNQ1 block; calls only at 10 µM; 490 tested, 20% active;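 active = KCNQ1 current drop exceeding 3 SD of negative control wells, seen in both duplicate runs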;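 note: steady state current during a 2 s step from -80 to +40 mV; negative values mean current inhibition and positive values mean potentiation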
KCNQ2 inh = selectivity of KCNQ1 inhibitors: inhibition of rat KCNQ2 channel; KCNQ2 cells, FluxOR thallium flux fluorescence; 1,600 tested, 71% active; shares compounds with KCNQ1 block; inhibition, % at 10 µM;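 active = mean percent inhibition of the KCNQ2 thallium signal more than 5 SD above the buffer-only control wells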;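 note: KCNQ2 expressed in CHO cells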
KCNQ1-KCNE1 inh = KCNQ1 inhibitor that also blocks human KCNQ1/KCNE1 channel | inhibition, % at 10 µM | KCNQ1/KCNE1 cells, FluxOR thallium flux fluorescence | shares compounds with KCNQ1 block | 1,600 tested, 77% active;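 active = mean percent inhibition of duplicate wells above the buffer-only control mean plus 3 SD of those controls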
Each line names hits and unclear results; the compound was inactive in the other large screens (follow-up assays come after a bar, where shown). Compounds with a hit are over-represented: about 4% of the library has one in this group of screens.

CC12CCC(=O)N1C(C(=O)Nc1cc(C(F)(F)F)ccc1N1CCCCC1)CS2 (stereo unspecified)	KCNQ1 block 7 (no result: PHOSPHO1 block) | KCNQ1 inh valid 46 | CHO KCNQ1 ctr inactive | KCNQ2 inh 103% | KCNQ1-KCNE1 inh 48%
COc1ccccc1C(O)(C(=O)NNc1cccc(C)c1)c1ccccc1OC	none
S=C(Nc1ccccc1)Nc1cccc(Br)c1	KCNQ1 block 8 | KCNQ1 inh valid 60 | CHO KCNQ1 ctr inactive | KCNQ2 inh inactive | KCNQ1-KCNE1 inh 60%
O=C(c1cc(-c2cccs2)nc2ccccc12)N1CCN(S(=O)(=O)c2cccc(F)c2)CC1	none
O=C(Cc1csc(NC(=O)Nc2cccc(Cl)c2)n1)NCc1ccccn1	KCNQ1 block 8 (no result: PHOSPHO1 block) | KCNQ1 inh valid 92.0 | CHO KCNQ1 ctr inactive | KCNQ1 APC inh inactive | KCNQ2 inh 94.0% | KCNQ1-KCNE1 inh 51.0%
Cc1ccc(SC(CC(=O)c2ccc(F)cc2)C(=O)O)cc1 (stereo unspecified)	none
O=C(CC1CC2CCC1C2)N1CCN(S(=O)(=O)c2ccccc2[N+](=O)[O-])CC1 (stereo unspecified)	none (no result: hERG protect, KCNQ1 block, KCNK9 inh, KCNQ1 pot, PHOSPHO1 block)
Cc1cc[n+](CCc2ccccc2)cc1C	none
NC(=O)CC(NC(=O)Cc1cccc2ccccc12)c1ccc(N2CCC(N3CCCCC3)CC2)c([N+](=O)[O-])c1 (stereo unspecified)	none
COc1ccc(-c2cn(-c3ccccc3)nc2CO)cc1	none
CCn1nc(C)cc1C(=O)N1CCCC(C(=O)c2ccc(OC)cc2C)C1 (stereo unspecified)	none
Clc1ccc(-c2csc(N3CCCCCC3)n2)cc1	KCNQ1 block 8 | KCNQ1 inh valid 123.0 | CHO KCNQ1 ctr inactive | KCNQ1 APC inh inactive | KCNQ2 inh 80.7% | KCNQ1-KCNE1 inh 139.5%
COc1ccccc1N1CCN(C(=O)c2ccccc2N(C)S(=O)(=O)c2ccc(C)cc2)CC1	none
O=[N+]([O-])c1ccccc1/C=N/N1CCN(Cc2ccccc2)CC1	none
COc1cccc(NC(=S)N(Cc2ccco2)C(C)c2ccco2)c1 (stereo unspecified)	none
O=C(O)/C=C/C(=O)NNC(=O)c1cc(-c2ccccc2)n[nH]1	none
COc1ccc(CC(=O)OCC(=O)Nc2ccc(F)cc2)cc1	none (no result: hERG protect, KCNQ1 block, KCNK9 inh, KCNQ1 pot, PHOSPHO1 block)
CCCCCCNC(=O)C(C#N)c1nc2ccccc2nc1N1CCCC1 (stereo unspecified)	KCNQ1 block 9 | KCNQ1 inh valid active | CHO KCNQ1 ctr 0.2 | KCNQ2 inh inactive | KCNQ1-KCNE1 inh inactive
c1csc(-c2nnc(NC3CCCCC3)c3ccccc23)c1	KCNQ1 block 10 | KCNQ1 inh valid 52 | CHO KCNQ1 ctr inactive | KCNQ2 inh 69% | KCNQ1-KCNE1 inh 51%
COc1ccc(N(CCCN2C(=O)c3cccc4cccc(c34)C2=O)C(=O)c2cccs2)cc1	none
CC(C)N1CCC2(CC1)N=C(c1ccc3c(c1)OCO3)CC(c1cc(Cl)ccc1O)N2 (stereo unspecified)	KCNQ1 block 10 | KCNQ1 inh valid 49.5 | CHO KCNQ1 ctr inactive | KCNQ2 inh 106.3% | KCNQ1-KCNE1 inh 37.5%
CC(=O)c1ccc(NC(=O)N2CCCC(C(=O)c3ccc4c(c3)OCO4)C2)cc1 (stereo unspecified)	none
N#Cc1ccc(NC(=S)Nc2ccccc2)cc1	KCNQ1 block 7 | KCNQ1 inh valid inactive | CHO KCNQ1 ctr inactive | KCNQ2 inh inactive | KCNQ1-KCNE1 inh 56%
O=C(Cc1ccc(Cl)cc1)Nc1cccc(-c2nnc(-c3ccco3)o2)c1	none
CC(=O)Nc1cccc(NC(=S)Nc2ccc(F)c(Cl)c2)c1	KCNQ1 block 8 | KCNQ1 inh valid 61.0 | CHO KCNQ1 ctr inactive | KCNQ2 inh inactive | KCNQ1-KCNE1 inh inactive
CC(Nc1nc(-c2ccccc2O)nc2ccccc12)c1ccccc1 (stereo unspecified)	none
Cc1nc2ccc(NS(=O)(=O)c3ccc(C)c(C)c3)cc2s1	KCNQ1 block 7 | KCNQ1 inh valid 68.5 | CHO KCNQ1 ctr inactive | KCNQ2 inh inactive | KCNQ1-KCNE1 inh inactive
Cc1cc(C)c(N2CCN(S(=O)(=O)N3CCCCCC3)CC2)c(C)c1	KCNQ1 block 7 | KCNQ1 inh valid 126 | CHO KCNQ1 ctr inactive | KCNQ2 inh 115% | KCNQ1-KCNE1 inh 118%
COC(=O)c1ccccc1NC(=O)c1ccccc1OC	none
CCOc1ccccc1OCCCC(=O)Nc1cccc(S(=O)(=O)N2CCOCC2)c1	none (no result: hERG protect, KCNQ1 block, KCNK9 inh, KCNQ1 pot, PHOSPHO1 block)
O=C(NC1CCSc2ccccc21)c1cccc(Br)c1 (stereo unspecified)	KCNQ1 block 7 | KCNQ1 inh valid 31.5 | CHO KCNQ1 ctr inactive | KCNQ2 inh 82.7% | KCNQ1-KCNE1 inh 33.5%
CC1(C)CCN2CCC(C)(C)c3c(O)ccc1c32	KCNQ1 block 11 | KCNQ1 inh valid 70.0 | CHO KCNQ1 ctr inactive | KCNQ2 inh 62.3% | KCNQ1-KCNE1 inh 58.0%
COC(=O)C(Cc1ccc(O)cc1)NC(=O)C12CC3CC(CC(C3)C1)C2 (stereo unspecified)	KCNQ1 block 14 | KCNQ1 inh valid 43.5 | CHO KCNQ1 ctr inactive | KCNQ2 inh inactive | KCNQ1-KCNE1 inh inactive
CCN(CC)CCN(C(=O)c1ccc2ncsc2c1)c1nc2cc3c(cc2s1)OCO3	KCNQ1 block 10 | KCNQ1 inh valid 92.0 | CHO KCNQ1 ctr inactive | KCNQ1 APC inh active | KCNQ2 inh 88.7% | KCNQ1-KCNE1 inh 120.0%
Cc1[nH]n(-c2ccccc2)c(=O)c1N=Nc1c(O)cc(S(=O)(=O)N(C)C)c2ccccc12	KCNQ1 block 10 (no result: PHOSPHO1 block) | KCNQ1 inh valid 124.0 | CHO KCNQ1 ctr inactive | KCNQ1 APC inh inactive | KCNQ2 inh 72.3% | KCNQ1-KCNE1 inh inactive
CC(=O)N1CCOc2ccc(S(=O)(=O)Nc3cccc(C)c3)cc21	none
Cc1ccccc1OCC(O)CN(Cc1ccccc1O)C1CCCCC1 (stereo unspecified)	KCNQ1 block 12 | KCNQ1 inh valid 90.5 | CHO KCNQ1 ctr inactive | KCNQ1 APC inh active | KCNQ2 inh 119.7% | KCNQ1-KCNE1 inh 139.5%
CCOC(=O)c1c(-c2ccccc2)oc2ccc(OCC)cc12	KCNQ1 block 6 | KCNQ1 inh valid 70.5 | CHO KCNQ1 ctr inactive | KCNQ2 inh 96.3% | KCNQ1-KCNE1 inh 62.0%
Cc1cc(NC2CCCCC2)nc2ccccc12	KCNQ1 block 6 | KCNQ1 inh valid 57.5 | CHO KCNQ1 ctr inactive | KCNQ2 inh 59.0% | KCNQ1-KCNE1 inh 49.0%
Cn1cccc1Cc1nnc(SCC(=O)N2CCCc3ccccc32)n1-c1ccc(F)cc1	none
